Screens deposited in PubChem BioAssay by The Scripps Research Institute Molecular Screening Center.
A selection: hits, their analogues and other compounds. The true share with any hit is near 3.1%.
CHO parental Ca: counter-screen: ATP calcium response change in parental CHO cells; parental CHO-K1, ATP-induced calcium, Fluo-8 fluorescence; inhibition, % at 5.6 µM; actives 0.63% (n = 330,000); AID 463079;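 active = inhibition above that plate's mean sample inhibition plus 3 SD, cut at about 26% in these data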;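 also: 0% = ATP-challenged DMSO wells and 100% = DMSO wells without ATP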
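Material – parental CHO cells · Reagent – ATP stimulus · Compound – single nominal dose of 5.6 µM per compound · Detection – Fluo-8 fluorescence · Read-out basis – percent inhibition of calcium signal · Controls – ATP-challenged DMSO wells low, unchallenged DMSO wells high · Repeats – no replicates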
GPR7 antag: blocks human GPR7 receptor signaling; P48145; GPR7-expressing cells, fluorescence antagonist assay; inhibition, % at 4.4 µM; actives 1.1% (n = 290,000); in the data active = inhibition above about 16%, passing the limit was not always enough;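 also: cells stimulated with the agonist NPW; 0% = agonist with vehicle and 100% = vehicle without agonist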
OX1R antag-1: blocks the human orexin 1 receptor. AID 485270. actives 1.8% (n = 330,000). O43613. OX1R-expressing cells, FRET antagonist read-out. inhibition, % at 6.6 µM; in the data active = inhibition mostly above about 38%, no sharp cut-off; inactive = mostly below about 40%;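 also: 0% = agonist challenge alone and 100% = reference antagonist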
Target sequence (O43613 whole entry, looked up): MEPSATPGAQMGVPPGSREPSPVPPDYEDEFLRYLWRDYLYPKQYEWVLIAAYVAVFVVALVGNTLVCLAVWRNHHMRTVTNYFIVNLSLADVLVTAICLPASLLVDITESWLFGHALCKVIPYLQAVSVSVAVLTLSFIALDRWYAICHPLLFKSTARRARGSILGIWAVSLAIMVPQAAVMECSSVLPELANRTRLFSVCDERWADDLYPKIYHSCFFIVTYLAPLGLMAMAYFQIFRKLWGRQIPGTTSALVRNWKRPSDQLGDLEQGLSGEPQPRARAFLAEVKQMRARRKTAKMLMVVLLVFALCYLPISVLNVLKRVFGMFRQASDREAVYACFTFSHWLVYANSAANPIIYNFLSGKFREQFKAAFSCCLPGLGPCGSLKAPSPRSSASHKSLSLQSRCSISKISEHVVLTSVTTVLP
GalR3 antag: blocks the human galanin receptor 3 | inhibition, % at 3 µM | HEK293 GalR3-CNG cAMP membrane potential fluorescence; galR3 body fused to GalR1 C-terminus | actives 0.44% (n = 360,000) | O60755;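 active = inhibition above the screen-wide average plus 3 SD, cut at about 13% in these data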;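 also: forskolin and galanin both at EC90 stimulate the cells; cAMP rise reported by CNG channel membrane potential dye signal; 0% = forskolin plus galanin with DMSO and 100% = forskolin alone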
OX1R antag-2: antagonists of human orexin 1 receptor | O43613 | inhibition, % at 5 µM | actives 0.43% (n = 330,000) | CHO/OX1R cells, Fluo-8 calcium fluorescence, orexin A;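 active = inhibition above its plate's threshold, mean inhibition of all tested compounds on the plate plus 3 SD, cut at about 37% in these data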;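 also: 0% = orexin A challenge wells and 100% = SB-334867-A antagonist wells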
Active calls of the source: *; · = no result shown.

SMILES	CHO parental Ca	GPR7 antag	OX1R antag-1	GalR3 antag	OX1R antag-2
Cc1cccc(C)c1NC(=O)C(c1ccnc2ccccc12)n1c(=O)c(-c2ccccc2)nc2ccccc21 (stereo not drawn)	·	·	·	-9	·
Cc1ccc(S(=O)(=O)N2[C@@H](c3ccccc3F)C(C(=O)O)=CC[C@H]2c2ccc(Cl)c(Cl)c2)cc1	-10	·	67*	-2	-4
C=CCN1C[C@@H](COCc2ccccc2)OCCS1(=O)=O	·	·	·	-2	·
CC[C@@H](Nc1ncnc2c1oc1ccccc12)C(=O)O	99*	-11	8	-6	-3
CCc1nc2c(OCc3ccc(OC)cc3)cccn2c1N(C)C(=O)c1ccncc1	·	·	·	-3	·
COc1cccc(-c2cnc3c(NC(C)=O)cc(-c4cc(OC)c(OC)c(OC)c4)cn23)c1	·	·	·	-3	·
COc1ccc(CC(N)c2csc(NC(=O)c3cc(C(C)(C)C)nn3Cc3ccccc3)n2)cc1 (stereo not drawn)	·	·	·	-6	·
CCn1c(CNc2cccc(Cl)c2)nnc1SCc1ccccc1	-25	19*	4	-7	-1
N#Cc1ccc(NC(=O)Nc2ccc(Oc3ccc(NC(=O)Nc4ccc(C#N)cc4)cc3)cc2)cc1	38*	10	17	-7	2
Nc1nnc(CC(=O)N/N=C/c2ccc([N+](=O)[O-])cc2)s1	-3	-1	75*	-7	3
COc1ccc(Br)cc1/C=N/NC(=O)c1ccc2nc[nH]c2c1	-4	-7	41*	0	3
CC(C)c1ccc(NC(=O)C2Cc3c(-c4cccc(F)c4)ccnc3O2)cc1 (stereo not drawn)	·	·	·	-2	·
Cn1cc(SCC(=O)NCc2ccc3c(c2)OCO3)c2ccccc21	-5	-3	41*	·	-3
COc1ccc(Nc2nc(-c3cccnc3)cs2)c(OC)c1	·	2	·	-9	·
O=C(Nc1ccc(N2CCOCC2)cc1)Nc1ccc2nc(-c3ccco3)c(-c3ccco3)nc2c1	7	-17	51*	-2	-7
Cc1cccc(NC(=O)CCNS(=O)(=O)c2cccc3nsnc23)c1C	-1	-2	61	-10	2
Oc1c(Br)cc(Br)c(/C=N/n2c(-c3ccccc3)n[nH]c2=S)c1Br	-3	7	71*	-10	3
CN(C)Cc1c(C(=O)N/N=C/c2ccc(-c3ccccc3)cc2)nnn1-c1nonc1N	-8	-3	6	1	-20
O=C(COC(=O)/C=C/c1cccc(C(F)(F)F)c1)NCc1cccs1	36*	·	3	-6	8
COc1ccc(N2CCN(C(=O)C(=O)c3cc(OC)c(OC)c(OC)c3)CC2)cc1	·	·	·	-4	·
CCOC(=O)C(CNc1ccc(O)cc1)NC(=O)c1ccccc1 (stereo not drawn)	·	·	·	-6	·
COc1ccc(NC(=O)CSc2ccc(-c3sc(C)nc3C)nn2)cc1	0	1	19	-3	-12
Cc1cccc(NC(=O)CSCC(=O)N2CCN(c3cccc(C(F)(F)F)c3)CC2)c1	-24	·	30*	-5	20
COc1ccc2c(c1)oc1c(SCc3nc4ccccc4[nH]3)nc(C)nc12	-24	·	48*	9	16
O=C1Nc2ccccc2-c2nnnn2C1N1CCCC1 (stereo not drawn)	·	·	·	-7	·
SMILES	CHO parental Ca	GPR7 antag	OX1R antag-1	GalR3 antag	OX1R antag-2
O=P(OC1CCCCC1)(OC1CCCCC1)C(O)c1c(Cl)cccc1Cl (stereo not drawn)	-9	-14	45*	8	-10
CC1C(=O)N(Cc2cn(CCC3OCCCO3)nn2)CCS(=O)(=O)N1Cc1ccc(-c2ccc(Cl)nc2)cc1 (stereo not drawn)	·	·	·	-4	·
CC(C)c1ccc(-n2c(-c3ccccc3)c[n+]3c2CCc2ccccc2-3)cc1	·	68*	·	-2	·
CCn1c(=NC(=O)CCS(=O)(=O)c2ccccc2)sc2cccc(OC)c21	56*	14	25	-4	12
CCN(c1ccccc1)S(=O)(=O)c1ccc(Cl)c(NC(=O)CN2CCCCCC2)c1	73*	-12	87*	-7	32
O=C(CSc1nnc(-c2ccccc2Cl)n1Cc1ccco1)Nc1ccc2c(c1)OCCO2	-19	-8	71*	0	-21
Cc1ccc(C(=O)Nc2cccc(NC(=O)c3cccs3)c2)c(C)c1	-15	-8	64*	-7	10
